Bounds are passed on as bounds.

The target of one data set is Cytochrome P450 3A4 (Homo sapiens, UniProt P08684). Briefly: Inhibition of CYP3A4. In kind it is ADME.
A further data set deals with Cytochrome P450 2C19 (Homo sapiens, UniProt P33261). Briefly: Inhibition of CYP2C19. The data set is classed as ADME.
Data set [1] addresses T1, Serine/threonine-protein kinase B-raf (Homo sapiens, UniProt P15056, V600E). In words: Inhibition of B-Raf V600E mutant assessed as inhibition of phosphorylated ERK production by cell based assay. In short, it runs like this:
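Cell-based readout of phospho-ERK production. The IC50 is the average of three experiments.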

Data set [2] has as its target T1, Serine/threonine-protein kinase B-raf. Briefly: Inhibition of B-Raf V600E mutant.
The target of a further data set is T2, Cytochrome P450 1A2 (Homo sapiens, UniProt P05177).
T2 sequence (P05177 whole entry): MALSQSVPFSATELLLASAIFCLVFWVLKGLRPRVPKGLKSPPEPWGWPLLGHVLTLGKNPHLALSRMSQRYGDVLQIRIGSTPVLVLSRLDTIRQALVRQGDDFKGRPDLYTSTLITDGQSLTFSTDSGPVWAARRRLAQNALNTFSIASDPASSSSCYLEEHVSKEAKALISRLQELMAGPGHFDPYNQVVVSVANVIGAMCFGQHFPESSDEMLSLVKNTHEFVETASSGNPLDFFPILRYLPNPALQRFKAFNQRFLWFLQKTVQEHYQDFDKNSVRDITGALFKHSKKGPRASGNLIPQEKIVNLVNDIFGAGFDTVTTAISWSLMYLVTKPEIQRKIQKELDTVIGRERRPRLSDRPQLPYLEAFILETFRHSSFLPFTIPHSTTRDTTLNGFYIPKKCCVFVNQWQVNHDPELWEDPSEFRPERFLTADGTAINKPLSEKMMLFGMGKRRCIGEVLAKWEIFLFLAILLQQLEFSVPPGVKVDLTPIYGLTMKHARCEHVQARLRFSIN
Briefly: Inhibition of CYP1A2. The data set is classed as ADME.

Data set [3] can be described thus: Permeability of the compound across human Caco2 cells. The data set is classed as ADME, cell-based. Particulars: caco-2, read-out: permeability. The method in brief:
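Caco-2 permeability is reported as a class: low (<2 × 10^-6 cm/s), medium (2–8 × 10^-6 cm/s), high (>8 × 10^-6 cm/s).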
(In general: Passage across Caco-2 layers is used to estimate intestinal permeability.)

A further data set concerns Caco-2. Briefly: Permeability ratio of the compound across human Caco2 cells. In kind it is ADME, cell-based.
Data set [4] in a line: Aqueous solubility of the compound at pH 6.5. The data set is classed as physicochemical.

T1 sequence (P15056 2-766 V600E limits assumed): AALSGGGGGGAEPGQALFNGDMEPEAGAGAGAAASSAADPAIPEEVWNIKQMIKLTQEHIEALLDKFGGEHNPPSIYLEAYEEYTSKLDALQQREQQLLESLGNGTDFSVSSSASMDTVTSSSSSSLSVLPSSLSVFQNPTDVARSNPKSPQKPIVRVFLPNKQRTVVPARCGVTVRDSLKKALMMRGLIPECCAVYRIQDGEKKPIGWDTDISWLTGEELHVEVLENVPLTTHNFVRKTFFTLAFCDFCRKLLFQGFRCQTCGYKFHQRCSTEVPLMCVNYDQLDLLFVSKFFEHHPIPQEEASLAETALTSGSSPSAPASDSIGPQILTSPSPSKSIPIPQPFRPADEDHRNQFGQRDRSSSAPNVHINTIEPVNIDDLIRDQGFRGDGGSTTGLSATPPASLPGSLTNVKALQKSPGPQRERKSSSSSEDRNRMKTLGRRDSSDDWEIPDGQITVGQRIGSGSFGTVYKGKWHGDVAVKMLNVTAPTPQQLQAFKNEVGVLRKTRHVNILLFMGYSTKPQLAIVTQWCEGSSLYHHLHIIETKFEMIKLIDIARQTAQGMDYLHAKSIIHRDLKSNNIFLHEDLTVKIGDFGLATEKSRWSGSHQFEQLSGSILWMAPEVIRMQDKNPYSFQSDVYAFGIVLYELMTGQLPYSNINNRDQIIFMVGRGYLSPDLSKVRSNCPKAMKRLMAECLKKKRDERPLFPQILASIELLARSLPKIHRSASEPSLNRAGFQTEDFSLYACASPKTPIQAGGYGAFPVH
Cytochrome P450 3A4, sequence (P08684 whole entry): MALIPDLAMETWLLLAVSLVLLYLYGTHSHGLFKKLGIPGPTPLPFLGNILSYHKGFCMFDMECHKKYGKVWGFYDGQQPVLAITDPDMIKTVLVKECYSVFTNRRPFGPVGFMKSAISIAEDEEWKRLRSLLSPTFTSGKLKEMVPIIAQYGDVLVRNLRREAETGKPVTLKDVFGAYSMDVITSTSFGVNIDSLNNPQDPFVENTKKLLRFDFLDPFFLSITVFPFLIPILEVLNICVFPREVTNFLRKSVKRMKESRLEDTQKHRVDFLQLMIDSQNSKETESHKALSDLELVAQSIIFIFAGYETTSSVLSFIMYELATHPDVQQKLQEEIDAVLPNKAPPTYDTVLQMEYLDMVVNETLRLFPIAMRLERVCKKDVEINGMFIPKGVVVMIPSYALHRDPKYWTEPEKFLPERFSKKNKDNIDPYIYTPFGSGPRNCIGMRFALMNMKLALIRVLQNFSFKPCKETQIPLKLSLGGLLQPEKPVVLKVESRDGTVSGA
Cytochrome P450 2C19, sequence (P33261 whole entry): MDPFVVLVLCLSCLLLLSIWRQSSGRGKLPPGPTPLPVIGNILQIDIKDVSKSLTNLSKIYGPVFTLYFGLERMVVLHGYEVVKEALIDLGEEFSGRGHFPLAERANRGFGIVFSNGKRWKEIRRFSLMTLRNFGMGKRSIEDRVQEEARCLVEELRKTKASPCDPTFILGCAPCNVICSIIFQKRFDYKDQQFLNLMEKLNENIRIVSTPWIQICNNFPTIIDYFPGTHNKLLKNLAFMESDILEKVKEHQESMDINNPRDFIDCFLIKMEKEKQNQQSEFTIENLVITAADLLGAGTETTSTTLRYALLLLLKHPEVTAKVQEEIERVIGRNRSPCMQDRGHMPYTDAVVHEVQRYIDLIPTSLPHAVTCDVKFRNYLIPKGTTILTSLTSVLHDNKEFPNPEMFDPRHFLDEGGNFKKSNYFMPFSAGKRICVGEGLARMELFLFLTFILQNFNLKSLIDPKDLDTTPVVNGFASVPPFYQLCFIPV

As usually defined, the IC50 is the concentration that inhibits the measured activity by half. On to `CCOC(=O)c1oc2cnccc2c1Nc1ccc2c(c1)CC/C2=N/O`, for which the IC50 on Cytochrome P450 3A4 was 8.3 µM; on Cytochrome P450 2C19, 1.18 µM; in data set [1], 0.03 µM; in data set [2], less than 0.002 µM; at Cytochrome P450 1A2 it was more than 25 µM.

In data set [2], `NCc1ccc(Nc2c(-c3ccccc3)nc3cnccn23)cc1` registered an IC50 of 1.4 µM.

In the case of `Clc1ccc(Nc2c(-c3ccccc3)nc3cnccn23)cc1`, the IC50 in data set [1] was 76 µM; in data set [2] it was 0.57 µM.

The compound `Cc1nc2cnccn2c1Nc1ccc(Cl)cc1` displayed an IC50 in data set [2] of 1.2 µM.

For `CCOC(=O)c1nc2cnccn2c1Nc1ccc2c(c1)CC/C2=N\O`, the IC50 in data set [1] came to 3.1 µM; in data set [2] it was 0.016 µM.

As for `O/N=C1/CCc2cc(Nc3c(-c4ccccc4)nc4cnccn34)ccc21`, the values for the IC50 in data set [1] and in data set [2] were 19 µM and 0.035 µM, respectively.

As to `O/N=C1/CCc2cc(Nc3c(-c4cccnc4)nc4cnccn34)ccc21`, the figures for the IC50 in data set [1] and in data set [2] were 16 µM and 0.047 µM, respectively.

`O/N=C1/CCc2cc(Nc3c(-c4ccco4)nc4cnccn34)ccc21`: the IC50 in data set [1] amounted to 1.4 µM; in data set [2] it was 0.004 µM.

Consider `CCOC(=O)c1sc2cnccc2c1Nc1ccc2c(c1)CC/C2=N/O`, for which the IC50 on Cytochrome P450 3A4 is 0.05 µM; on Cytochrome P450 2C19, 0.129 µM; in data set [1], 0.28 µM; in data set [2], 0.003 µM; against Cytochrome P450 1A2, 0.616 µM.

With `CN(C)C(=O)c1sc2cnccc2c1Nc1ccc2c(c1)CC/C2=N/O`, the IC50 in data set [1] came out at 5.8 µM; in data set [2] it was 0.04 µM.

As for `CN(C)CCNC(=O)c1sc2cnccc2c1Nc1ccc2c(c1)CC/C2=N/O`, the values for the IC50 in data set [1] and in data set [2] were 8.2 µM and 0.052 µM, respectively.

With `O/N=C1/CCc2cc(Nc3csc4cnccc34)ccc21`, the values for the half-inhibitory concentration (IC50) in data set [1] and in data set [2] were 7.3 µM and 0.032 µM, respectively.

For the compound `O/N=C1/CCc2cc(Nc3c(-c4ccccc4)sc4cnccc34)ccc21`, the IC50 in data set [1] amounted to 1.5 µM; in data set [2] it was 0.003 µM.

On to `O/N=C1/CCc2cc(Nc3c(-c4cccnc4)sc4cnccc34)ccc21`, for which the IC50 in data set [1] came out at 0.17 µM; in data set [2], 0.003 µM.

`CCCC(=O)c1sc2cnccc2c1Nc1ccc2c(c1)CC/C2=N/O`: the IC50 is 0.14 µM in data set [1] and less than 0.002 µM in data set [2].

Take `CN(C)C(=O)c1oc2cnccc2c1Nc1ccc2c(c1)CC/C2=N\O`: the IC50 in data set [1] amounted to 0.34 µM; in data set [2] it was 0.005 µM.

The term solubility denotes the dissolved amount per volume that the medium holds. The low end stands for little dissolved substance, the high end for much dissolved substance. With `CN(C)CCNC(=O)c1oc2cnccc2c1Nc1ccc2c(c1)CC/C2=N\O`, the IC50 in data set [1] is 0.04 µM; in data set [2] it was 0.002 µM. Also, the Papp in data set [3] is more than 80 nm/s. In addition, the Ratio in the data set on Caco-2 is given as 0.9. The compound further came in with a solubility in data set [4] of more than 1 mg/mL.

Turning to `Cc1ccc(-c2oc3cnccc3c2Nc2ccc3c(c2)CC/C3=N\O)cc1`, the figures for the IC50 in data set [1] and in data set [2] were 2 µM and 0.003 µM, respectively.

Turning to `O/N=C1\CCc2cc(Nc3c(-c4ccccn4)oc4cnccc34)ccc21`, the results for the IC50 in data set [1] and in data set [2] were 0.15 µM and less than 0.002 µM, respectively.

As to `O/N=C1/CCc2cc(Nc3c(-c4cccnc4)oc4cnccc34)ccc21`, the IC50 in data set [1] was 0.96 µM; in data set [2] it was less than 0.002 µM.

On to `Cc1cc(-c2oc3cnccc3c2Nc2ccc3c(c2)CC/C3=N\O)no1`, for which the IC50 in data set [1] is 0.365 µM; in data set [2] it was less than 0.002 µM.

As to `O/N=C1\CCc2cc(Nc3c(-c4ncccn4)oc4cnccc34)ccc21`, the IC50 in data set [1] was determined as 0.005 µM; in data set [2] it was 0.0002 µM. For the same compound, the Papp in data set [3] is more than 80 nm/s. Also, the Ratio in the data set on Caco-2 is on record as 0.9.

Turning to `Oc1cc(-c2nc(-c3ccccc3)[nH]c2-c2ccncc2)ccc1Cl`, the IC50 in data set [2] came to 0.01 µM.

(Values after ChEMBL document CHEMBL1667771, “The discovery of furo[2,3-c]pyridine-based indanone oximes as potent and selective B-Raf inhibitors” (Bioorg Med Chem Lett, 2011).)
